In PMC10107792 (Chemistry (Weinheim an Der Bergstrasse, Germany), 2022):
Values joined by “and” are separate entries in the source; they are usually repeats but may differ in a detail not shown here. Identical values can stand only once.

Columns and labels:
E. coli DH5α = format: cell-based; settings: growth inhibition, efflux-competent strain, OD 600 nm
E. coli ΔtolC = experiment: Growth inhibition of E. coli ΔtolC; format: cell-based; settings: conjugate vs. non-conjugated 9, E. coli ΔtolC
MraY from S. aureus = target: T1, MraY from S. aureus (Staphylococcus aureus, UniProt Q2FZ93); format: biochemical
T1 sequence (Q2FZ93 1-321): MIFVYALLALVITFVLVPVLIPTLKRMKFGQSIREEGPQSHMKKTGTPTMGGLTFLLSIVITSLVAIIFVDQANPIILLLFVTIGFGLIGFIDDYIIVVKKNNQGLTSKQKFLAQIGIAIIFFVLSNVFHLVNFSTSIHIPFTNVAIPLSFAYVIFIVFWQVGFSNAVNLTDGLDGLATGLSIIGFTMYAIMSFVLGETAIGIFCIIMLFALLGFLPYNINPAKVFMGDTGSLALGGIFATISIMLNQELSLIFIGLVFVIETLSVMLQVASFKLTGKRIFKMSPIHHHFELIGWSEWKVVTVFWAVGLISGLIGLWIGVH
Procedure, shortened: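 S. aureus MraY crude membranes (final total protein ~1 mg/mL) with 50 μM undecaprenyl phosphate and 7.5 μM dansylated Park's nucleotide in 100 mM Tris-HCl pH 7.5, 200 mM KCl, 10 mM MgCl2, 0.1% Triton X-100. Fluorescence followed over time (ex 355/em 520 nm). Rate from 0–2 min linear regression; sigmoidal fit against log concentration gives IC50 ± SD. Variant: membranes pretreated with 1 mM diamide, 0 °C, 20 min (final 50 μM).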

P. aeruginosa PAO1 = format: cell-based; settings: growth inhibition, OD 600 nm
MraY = settings: read-out: MraY inhibition IC50; in vitro; ref 15c; cited from earlier work
S. aureus = settings: ref 15c; cited from earlier work

| SMILES | IC50 (E. coli DH5α) (E. coli DH5α) [mg/L] | fold increase of antibacterial activity relative to 9 (E. coli ΔtolC) | IC50 (MraY from S. aureus) | IC50 (P. aeruginosa PAO1) (P. aeruginosa PAO1) [mg/L] | IC50 (MraY) [nM] | antibacterial activity against S. aureus (S. aureus) |
| --- | --- | --- | --- | --- | --- | --- |
| CC(=O)Oc1cccc(C(=O)N[C@H]2COC(=O)[C@@H](NC(=O)c3cccc(OC(C)=O)c3OC(C)=O)[C@H](CCCNC(=O)CCSSCCCCCCCCCCC(=O)NC[C@H](NC(=O)[C@H](CCCCN)NC(=O)N[C@H](C(=O)O)C(C)C)C(=O)NCCCN[C@@H](C[C@H]3O[C@@H](n4ccc(=O)[nH]c4=O)[C@H](O)[C@@H]3O)C(=O)O)OC(=O)[C@@H](NC(=O)c3cccc(OC(C)=O)c3OC(C)=O)COC2=O)c1OC(C)=O [(AcO)EntKL‐SS‐9] | >100 | ca. 11 fold | 123 nM and 89 nM | >100 |  |  |
| CO[C@H]1[C@H](O[C@H]([C@H]2O[C@@H](n3ccc(=O)[nH]c3=O)[C@H](O)[C@@H]2O)[C@H](NCCCNC(=O)[C@@H](NC(=O)[C@@H](NC(=O)N[C@H](C(=O)O)C(C)C)[C@@H]2CCNC(=N)N2)[C@@H](OC(=O)CCCCCCCCCCCCC(C)C)C(C)C)C(=O)O)O[C@H](CN)[C@H]1O [Compound 5, muraymycin B8] |  |  |  |  | 0.004 ± 0.0007 | promising antibacterial activity |
